The source made the active and inactive calls.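 The calls were made as follows, unless noted: active = inhibition at or above 50% at 10 µM; inactive = inhibition below 50%.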

Experiment [1] is described as follows: inhibitors of TNFa-induced NFkB p65 translocation, primary screen, imaging, HUVEC, MLSMR starter and 10KST1 sets (AID 438;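 active = inhibition above 20% together with a positive visual image hit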;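 also: compound added about 3h40 before a 20 min TNFalpha stimulation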;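 as to inhibition: signal is the nuclear over cytoplasmic p65 intensity ratio per well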). As to conditions: HUVEC TNFa-induced p65 nuclear translocation; cell count: measured here: nuclei count (cytotoxicity indicator), at 2.08 µM; inhibition: at 2 µM, stronger effect = higher value, 0% TNFa-plus-vehicle, 100% no-TNFa wells.
The nature of experiment [2]: reduction of polyQ htt aggregates in cells – imaging, exon1htt(103Q)mCFP cells, high-content imaging, primary screen (AID 483;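 active = visual image review flags a hit and inhibition of aggregation exceeds 20%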;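 also: compound exposure lasted 3 days before fixation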;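 as to nuclei count: percent of the per-plate median nuclei count of sample wells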). Particulars: exon1htt(103Q)mCFP cell line, aggregate imaging, at 2 µM; inhibition of aggregation: stronger effect = higher value; nuclei count: measured here: cell count, toxicity.
Experiment [3] can be described thus: endothelial E-selectin expression blockers – imaging, HUVEC, immunofluorescence, MLSMR starter and 10KST1 sets, primary screen (AID 487;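 active = visually confirmed hit in the image check and inhibition above 20%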;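 as to inhibition: signal is fraction of cell area covered by stained E-selectin grains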;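 as to nuclei count: 100% = median nuclei count of all wells on the same plate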). Particulars: HUVEC TNFalpha-induced E-selectin immunofluorescence imaging, at 2 µM; inhibition: stronger effect = higher value; nuclei count: measured here: cell number, toxicity.
Experiment [4] has as its target Voltage-gated potassium channel subunit beta-2 (Rattus norvegicus) (UniProt P62483). As to the kind of experiment: inhibitors of rat Kvbeta2 reductase activity – biochemical, NADPH fluorescence, primary screen (AID 622;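 active = fluorescence slope higher than the sample average by over 3 SD, cut at about -0.22 in these data, passing the limit was not always enough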;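 also: slope of raw intensity against log time taken from 70 to 1610 s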). As to conditions: recombinant KvBeta, 4-cyanobenzaldehyde reduction, at 10 µM, stronger effect = higher value.
The target is the same in experiment [5]. In words: enhancers of rat Kvbeta2 NADPH turnover – biochemical, NADPH fluorescence, primary screen (AID 623;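 active = NADPH fluorescence slope more negative than the mean of all samples by about 3 SD, 99.7% confidence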;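 also: fluorescence intensity change per second fitted from 20 to 320 s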). Particulars: Recombinant KvBeta, NADPH fluorescence decrease slope, 10 min; at 10 µM; stronger effect = lower value.
For experiment [6], the target named is Muscarinic acetylcholine receptor M4 (Homo sapiens) (UniProt P08173). As to the kind of experiment: M4-linked GIRK flux change, two-sided – cell-based, HEK293 M4/GIRK, thallium flux, BTC-AM, M4 allosteric agonist project, primary screen (AID 625;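 active = fluorescence slope after compound addition differing from the mean of all tested samples at 99.7% confidence, mostly higher but some lower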;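 also: thallium influx through GIRK channels coupled to M4 in HEK293 cells with BTC-AM dye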). Particulars: at 10 µM, actives lie on both sides. A digest of the protocol: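 System: HEK293 cells with M4 receptor and GIRK channels | Incubation: Cells overnight at 37 °C, BTC-AM loading 1 h, reads 2 min total | Technique: Kinetic BTC-AM fluorescence sampled at 1 Hz, 10 s pre-addition baseline | Measure: Post-addition slope, 15–24 s, of baseline-normalized fluorescence | Control set: Carbachol positive, DMSO negative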

Experiment [7] can be described thus: blockers of RIG-like receptor reporter activation – cell-based, Sendai virus stimulus, luciferase, 10K MLSCN set, TLR/RLR signaling modifier project, primary screen (AID 602276).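 Also: firefly luciferase from ISG56 promoter only with Renilla not read in this screen; 0% = Sendai virus plus DMSO and 100% = medium plus DMSO without virus.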 Particulars: HEK293 RL24 IRF3 luciferase reporter, at 10 µM, stronger effect = higher value. (A reporter such as luciferase makes a cellular process visible.)
Experiment [8] can be described thus: TLR3 IRF3 reporter activation blockers – cell-based, poly I:C stimulus, luciferase, 10K MLSCN set, primary screen (AID 602277;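 active = inhibition of the reporter signal at or above 50%; inactive = inhibition below 50%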). Particulars: HEK293-TLR3 RL24 IRF3 luciferase reporter, at 10 µM, stronger effect = higher value.

Sequence of Voltage-gated potassium channel subunit beta-2 (Rattus norvegicus) (P62483 whole entry, looked up): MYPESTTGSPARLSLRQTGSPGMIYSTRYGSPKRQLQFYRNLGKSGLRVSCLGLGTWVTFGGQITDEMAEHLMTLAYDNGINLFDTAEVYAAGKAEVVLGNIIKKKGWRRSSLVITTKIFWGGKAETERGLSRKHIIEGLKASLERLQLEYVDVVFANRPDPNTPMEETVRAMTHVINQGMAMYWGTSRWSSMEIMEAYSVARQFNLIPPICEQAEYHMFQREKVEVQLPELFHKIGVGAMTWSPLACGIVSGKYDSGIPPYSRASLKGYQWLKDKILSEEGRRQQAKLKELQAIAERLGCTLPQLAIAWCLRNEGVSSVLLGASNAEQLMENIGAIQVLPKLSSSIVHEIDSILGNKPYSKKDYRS
Sequence of Muscarinic acetylcholine receptor M4 (Homo sapiens) (P08173 whole entry, looked up): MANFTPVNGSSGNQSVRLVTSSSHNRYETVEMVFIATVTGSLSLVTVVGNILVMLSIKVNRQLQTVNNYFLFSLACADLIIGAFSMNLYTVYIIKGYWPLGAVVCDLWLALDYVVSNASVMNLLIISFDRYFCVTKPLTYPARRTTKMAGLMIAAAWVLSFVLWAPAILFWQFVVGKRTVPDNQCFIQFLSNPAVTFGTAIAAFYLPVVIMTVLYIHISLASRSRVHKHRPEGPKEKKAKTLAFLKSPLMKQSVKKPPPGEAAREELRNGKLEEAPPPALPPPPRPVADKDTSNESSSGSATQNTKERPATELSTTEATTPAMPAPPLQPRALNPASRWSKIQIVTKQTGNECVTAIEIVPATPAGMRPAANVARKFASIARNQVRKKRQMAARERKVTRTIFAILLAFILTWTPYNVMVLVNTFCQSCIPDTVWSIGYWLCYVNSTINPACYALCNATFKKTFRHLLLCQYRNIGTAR

Turning to `COc1ccccc1-n1c(C)nnc1SCC(N)=O`, the cell count in experiment [1] came out at 382. The inhibition (usually the relative decrease from the control value, in per cent) was 6.2% (inactive) in experiment [1], -49.7% (inactive) in experiment [3], 17.4% (inactive) in experiment [7] and 22.3% (inactive) in experiment [8]. In experiment [2], the inhibition of aggregation is 7.3% (inactive). For the same compound, the nuclei count in experiment [2] was 100%; in experiment [3], 103%. The fluorescence slope is -0.521 (inactive) in experiment [4] and 0.00439 (inactive) in experiment [6]. Further, the NADPH fluorescence slope in experiment [5] was -1.4e-05 (inactive).
Turning to `CCCCC(=O)Nc1nn(CCC)c2nc3ccccc3cc12`, the cell count in experiment [1] was 363. Besides, the inhibition in experiment [1] is 4.2% (inactive); in experiment [3], -44.8% (inactive); in experiment [7] it was 10.1% (inactive); in experiment [8], -0.131% (inactive). For the same compound, the inhibition of aggregation in experiment [2] is -14.8% (inactive). Also, the nuclei count came to 108% in experiment [2] and 116% in experiment [3]. Moreover, the fluorescence slope in experiment [4] is -0.568 (inactive); in experiment [6] it was 0.00381 (inactive). Besides, in experiment [5], the NADPH fluorescence slope was -3.3e-05 (inactive).
Turning to `O=C(CSc1nnnn1-c1ccccc1)Nc1nsc(-c2ccc(Cl)cc2)n1`, the cell count in experiment [1] is 449. Moreover, the inhibition in experiment [1] was -4.1% (inactive); in experiment [3] it was 59.2% (inactive); in experiment [7] it was 15.4% (inactive); in experiment [8], 15.1% (inactive). The inhibition of aggregation in experiment [2] was 17.3% (inactive). Further, the nuclei count in experiment [2] stood at 95.1%; in experiment [3], 130%. Moreover, the fluorescence slope in experiment [4] is -0.561 (inactive); in experiment [6], 0.00729 (inactive). For the same compound, in experiment [5], the NADPH fluorescence slope was -3.3e-05 (inactive).
For `COC(=O)Cc1c(C)nc2nc(-c3ccco3)[nH]n2c1=O`, the cell count in experiment [1] worked out at 409. In addition, the inhibition was 1.2% (inactive) in experiment [1], -28.5% (inactive) in experiment [3], 9.5% (inactive) in experiment [7] and 19.1% (inactive) in experiment [8]. Moreover, the inhibition of aggregation in experiment [2] was 5.5% (inactive). In addition, the nuclei count in experiment [2] was 93.6%; in experiment [3] it was 105%. Further, the fluorescence slope is -0.467 (inactive) in experiment [4] and 0.00635 (inactive) in experiment [6]. In experiment [5], the NADPH fluorescence slope was -4e-05 (inactive).
For `Cc1cc(SCC(N)=O)nc(SCC(=O)c2ccccc2)n1`, the cell count in experiment [1] is 584. The inhibition in experiment [1] was -3.3% (inactive); in experiment [3], 16.8% (inactive); in experiment [7], 10.5% (inactive); in experiment [8], 21% (inactive). For the same compound, the inhibition of aggregation in experiment [2] was -8.2% (inactive). Besides, the figures for the nuclei count in experiment [2] and in experiment [3] were 105% and 91.6%, respectively. In addition, the fluorescence slope is -0.585 (inactive) in experiment [4] and 0.00307 (inactive) in experiment [6]. In addition, the NADPH fluorescence slope in experiment [5] is -5.2e-05 (inactive).
In the case of `CCc1nccn1S(=O)(=O)c1ccc2ccc(C)cc2c1`, in experiment [1], the cell count is 319. Moreover, the inhibition in experiment [1] is -8.5% (inactive); in experiment [3], -60.6% (inactive); in experiment [7] it was -9.41% (inactive); in experiment [8] it was -15.4% (inactive). Also, in experiment [2], the inhibition of aggregation was -4.1% (inactive). The nuclei count stood at 104% in experiment [2] and 112% in experiment [3]. Further, the fluorescence slope in experiment [4] was -0.512 (inactive); in experiment [6] it was 0.00461 (inactive). The NADPH fluorescence slope in experiment [5] was 1.6e-05 (inactive).
In the case of `COc1cc(NC(=O)c2ccc(COCC(F)(F)F)o2)cc(OC)c1OC`, the cell count in experiment [1] came out at 753. The inhibition in experiment [1] is -11.9% (inactive); in experiment [3], -71% (inactive); in experiment [7], 15.8% (inactive); in experiment [8], 24.7% (inactive). The inhibition of aggregation in experiment [2] was -25% (inactive). In addition, the nuclei count in experiment [2] turned out to be 116%; in experiment [3], 118%. For the same compound, the fluorescence slope in experiment [4] was -0.553 (inactive); in experiment [6], 0.00529 (inactive). In addition, in experiment [5], the NADPH fluorescence slope was -4.6e-05 (inactive).
In the case of `Cc1ccc(-c2ccc(=O)n(CCC(=O)NCc3ccccn3)n2)cc1`, the cell count in experiment [1] came out at 366. Besides, the inhibition in experiment [1] was -15.6% (inactive); in experiment [3], -2.7% (inactive); in experiment [7] it was 14.5% (inactive); in experiment [8], 21.8% (inactive). Besides, the inhibition of aggregation in experiment [2] was -2.2% (inactive). Further, the nuclei count worked out at 99.9% in experiment [2] and 108% in experiment [3]. Moreover, the fluorescence slope is -0.534 (inactive) in experiment [4] and 0.00635 (inactive) in experiment [6]. In addition, the NADPH fluorescence slope in experiment [5] was -3e-05 (inactive).
Turning to `Cc1cc(C)cc(NC(=O)N2CCC(c3nc4ccccc4o3)CC2)c1`, the cell count in experiment [1] is 405. In addition, the inhibition was 7.5% (inactive) in experiment [1], -66.7% (inactive) in experiment [3], 13.6% (inactive) in experiment [7] and 18.7% (inactive) in experiment [8]. In addition, the inhibition of aggregation in experiment [2] was -19.5% (inactive). The figures for the nuclei count in experiment [2] and in experiment [3] were 94.7% and 110%, respectively. Moreover, the fluorescence slope in experiment [4] was -0.494 (inactive); in experiment [6], 0.00524 (inactive). Further, in experiment [5], the NADPH fluorescence slope is 0.00013 (inactive).
For `CCNc1nc(N2CCCCC2)nc(-n2nnc(C(=O)OCC)c2C)n1`, the cell count in experiment [1] stood at 550. The inhibition in experiment [1] was -5.3% (inactive); in experiment [3], 27.7% (inactive); in experiment [7] it was -2.26% (inactive); in experiment [8], 4.91% (inactive). Further, the inhibition of aggregation in experiment [2] was 1.6% (inactive). Moreover, the values for the nuclei count in experiment [2] and in experiment [3] were 92.5% and 66.8%, respectively. Further, the fluorescence slope was -0.613 (inactive) in experiment [4] and 0.00368 (inactive) in experiment [6]. For the same compound, the NADPH fluorescence slope in experiment [5] is -6.3e-05 (inactive).
Turning to `c1ccc2[nH]c(CSc3nnc(-c4ccncc4)o3)nc2c1`, the cell count in experiment [1] was 388. In addition, the inhibition in experiment [1] was -5% (inactive); in experiment [3], -20.9% (inactive); in experiment [7] it was 7.74% (inactive); in experiment [8], 13.2% (inactive). Also, the inhibition of aggregation in experiment [2] was 5.8% (inactive). The values for the nuclei count in experiment [2] and in experiment [3] were 83% and 90.8%, respectively. Moreover, the fluorescence slope in experiment [4] was -0.497 (inactive); in experiment [6], 0.00421 (inactive). Also, the NADPH fluorescence slope in experiment [5] was 1e-06 (inactive).
Take `Cc1nnc(C)n1/N=C/c1cccc(Oc2ccccc2)c1`: the cell count in experiment [1] was found to be 344. Besides, the inhibition in experiment [1] was -0.6% (inactive); in experiment [3], -5.9% (inactive); in experiment [7], 21.3% (inactive); in experiment [8] it was 31.8% (inactive). Besides, the inhibition of aggregation in experiment [2] is 0.1% (inactive). The nuclei count amounted to 102% in experiment [2] and 106% in experiment [3]. Also, the fluorescence slope was -0.462 (inactive) in experiment [4] and 0.00567 (inactive) in experiment [6]. Moreover, in experiment [5], the NADPH fluorescence slope was 1.6e-05 (inactive).
On to `O=C(CSc1ncnc2sc3c(c12)CCCCC3)NCc1ccco1`, for which, in experiment [1], the cell count is 354. Also, the inhibition was -5.1% (inactive) in experiment [1], -196% (inactive) in experiment [3], 17.7% (inactive) in experiment [7] and 35.5% (inactive) in experiment [8]. For the same compound, in experiment [2], the inhibition of aggregation was -11.3% (inactive). Further, the nuclei count in experiment [2] was determined as 93.9%; in experiment [3], 128%. Further, the fluorescence slope was -0.472 (inactive) in experiment [4] and 0.0063 (inactive) in experiment [6]. The NADPH fluorescence slope in experiment [5] was -1.4e-05 (inactive).
For `O=C1CN=C(Nc2cccc(C(F)(F)F)c2)N1C1CCCC1`, in experiment [1], the cell count was 421. Further, the inhibition was 4.8% (inactive) in experiment [1], -375% (inactive) in experiment [3], -11.3% (inactive) in experiment [7] and -11.6% (inactive) in experiment [8]. Further, the inhibition of aggregation in experiment [2] is -11% (inactive). In addition, the nuclei count stood at 107% in experiment [2] and 149% in experiment [3]. Further, the fluorescence slope in experiment [4] is -0.436 (inactive); in experiment [6], 0.00643 (inactive). In addition, in experiment [5], the NADPH fluorescence slope is -0.000109 (inactive).
On to `CN(C(=O)c1ccno1)c1nnc(-c2cnccn2)s1`, for which, in experiment [1], the cell count amounted to 596. Also, the inhibition was -10.8% (inactive) in experiment [1], -39.5% (inactive) in experiment [3], 5.76% (inactive) in experiment [7] and 10.1% (inactive) in experiment [8]. Further, in experiment [2], the inhibition of aggregation is 10.8% (inactive). For the same compound, the nuclei count in experiment [2] worked out at 97.4%; in experiment [3] it was 107%. Also, the values for the fluorescence slope in experiment [4] and in experiment [6] were -0.309 (inactive) and 0.00542 (inactive), respectively. Moreover, the NADPH fluorescence slope in experiment [5] was -5.2e-05 (inactive).

Values taken from PubChem BioAssay.
